In ChEMBL document CHEMBL1141135, “A positron emission tomography radioligand for the in vivo labeling of metabotropic glutamate 1 receptor: (3-ethyl-2-[11C]methyl-6-quinolinyl)(cis- 4-methoxycyclohexyl)methanone” (J Med Chem, 2005) one finds Ki and ID/g data, which are given here for one compound.

Molecules are shown by their SMILES.

The target in data set [1] is Metabotropic glutamate receptor 5 (Rattus norvegicus, UniProt P31424). Kind of data set: In vitro affinity for cloned rat metabotropic glutamate 5 receptors stably expressed on CHO cells determined in radioligand binding assay. The format is cell-based.
Chain of Metabotropic glutamate receptor 5 (P31424 whole entry): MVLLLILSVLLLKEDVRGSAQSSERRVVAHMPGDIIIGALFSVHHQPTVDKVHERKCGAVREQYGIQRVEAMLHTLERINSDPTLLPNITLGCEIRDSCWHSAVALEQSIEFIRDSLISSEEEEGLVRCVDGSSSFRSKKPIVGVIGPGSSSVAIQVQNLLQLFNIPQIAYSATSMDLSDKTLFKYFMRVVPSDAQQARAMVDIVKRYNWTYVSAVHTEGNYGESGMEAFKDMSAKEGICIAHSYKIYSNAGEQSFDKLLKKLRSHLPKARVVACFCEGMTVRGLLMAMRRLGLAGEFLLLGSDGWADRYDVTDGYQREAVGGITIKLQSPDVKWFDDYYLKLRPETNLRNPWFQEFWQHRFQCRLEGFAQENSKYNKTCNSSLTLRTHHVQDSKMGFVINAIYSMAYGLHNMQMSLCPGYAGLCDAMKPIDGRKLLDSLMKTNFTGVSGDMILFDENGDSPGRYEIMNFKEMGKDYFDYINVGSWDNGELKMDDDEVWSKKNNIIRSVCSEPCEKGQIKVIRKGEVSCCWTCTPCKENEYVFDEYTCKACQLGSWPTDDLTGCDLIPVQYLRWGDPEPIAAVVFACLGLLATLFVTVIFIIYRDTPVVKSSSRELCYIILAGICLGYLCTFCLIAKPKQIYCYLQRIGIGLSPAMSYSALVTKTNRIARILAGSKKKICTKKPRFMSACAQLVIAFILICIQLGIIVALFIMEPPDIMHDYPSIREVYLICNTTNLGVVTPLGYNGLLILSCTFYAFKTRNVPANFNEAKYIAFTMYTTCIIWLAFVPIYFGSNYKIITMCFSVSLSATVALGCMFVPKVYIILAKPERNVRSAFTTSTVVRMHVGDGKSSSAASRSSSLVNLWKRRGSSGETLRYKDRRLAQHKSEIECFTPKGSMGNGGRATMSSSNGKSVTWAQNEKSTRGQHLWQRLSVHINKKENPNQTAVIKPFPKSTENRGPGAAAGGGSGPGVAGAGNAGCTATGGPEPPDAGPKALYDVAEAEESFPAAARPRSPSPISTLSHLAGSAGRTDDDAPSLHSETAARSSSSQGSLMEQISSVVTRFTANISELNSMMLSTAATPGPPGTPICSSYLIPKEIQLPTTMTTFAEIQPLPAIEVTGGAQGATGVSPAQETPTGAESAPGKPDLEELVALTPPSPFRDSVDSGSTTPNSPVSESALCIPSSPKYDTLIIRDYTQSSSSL
The target in data set [2] is Metabotropic glutamate receptor 1 (Rattus norvegicus, UniProt P23385). The data set is described as follows: In vitro affinity for cloned rat metabotropic glutamate 1 receptors stably expressed on CHO cells determined using [3H]-R214127 as radioligand. The format is cell-based.
Chain of Metabotropic glutamate receptor 1 (P23385 whole entry): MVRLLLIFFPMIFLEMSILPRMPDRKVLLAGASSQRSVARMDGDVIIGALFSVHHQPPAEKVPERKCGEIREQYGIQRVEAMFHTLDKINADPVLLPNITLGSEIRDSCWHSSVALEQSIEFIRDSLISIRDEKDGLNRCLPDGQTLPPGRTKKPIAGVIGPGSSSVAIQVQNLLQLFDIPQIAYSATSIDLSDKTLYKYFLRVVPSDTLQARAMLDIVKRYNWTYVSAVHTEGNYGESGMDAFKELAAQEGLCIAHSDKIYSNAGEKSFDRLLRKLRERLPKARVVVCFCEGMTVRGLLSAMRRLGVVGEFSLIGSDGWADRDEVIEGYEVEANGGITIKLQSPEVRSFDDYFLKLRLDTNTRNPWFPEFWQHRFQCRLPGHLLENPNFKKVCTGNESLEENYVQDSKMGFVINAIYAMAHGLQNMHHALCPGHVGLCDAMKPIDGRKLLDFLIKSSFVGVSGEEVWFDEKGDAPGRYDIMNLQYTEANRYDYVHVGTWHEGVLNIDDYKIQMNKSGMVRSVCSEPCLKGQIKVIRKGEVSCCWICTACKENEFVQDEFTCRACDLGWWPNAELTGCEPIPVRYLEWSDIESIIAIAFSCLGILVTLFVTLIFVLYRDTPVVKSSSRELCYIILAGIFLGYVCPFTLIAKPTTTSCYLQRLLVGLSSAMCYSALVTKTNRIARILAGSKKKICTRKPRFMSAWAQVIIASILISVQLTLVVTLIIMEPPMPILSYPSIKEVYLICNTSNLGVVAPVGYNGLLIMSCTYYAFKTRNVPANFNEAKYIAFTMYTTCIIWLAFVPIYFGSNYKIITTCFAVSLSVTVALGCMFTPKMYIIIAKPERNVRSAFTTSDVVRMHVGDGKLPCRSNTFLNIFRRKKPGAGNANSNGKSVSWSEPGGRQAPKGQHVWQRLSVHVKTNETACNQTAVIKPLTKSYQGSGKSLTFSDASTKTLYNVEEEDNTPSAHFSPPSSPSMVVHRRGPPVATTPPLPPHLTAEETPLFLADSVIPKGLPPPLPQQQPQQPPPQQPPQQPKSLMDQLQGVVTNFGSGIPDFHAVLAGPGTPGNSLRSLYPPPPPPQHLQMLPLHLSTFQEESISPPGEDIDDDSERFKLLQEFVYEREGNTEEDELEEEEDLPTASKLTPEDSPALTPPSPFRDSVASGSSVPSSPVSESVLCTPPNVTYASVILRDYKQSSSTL
The nature of data set [3]: Uptake in rat striatum 60 minutes after administration of the radiolabeled [11C]-compound. The note with it: in vivo, 1 h. The format is ADME, tissue-based. The gist of the method: (§1)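 Male Sprague-Dawley rats received the [11C] radioligand iv and were sacrificed at 10, 30 or 60 min. Brain regions were dissected and radioactivity counted. Uptake is expressed as %ID/g, mean ± SD, n = 3 animals per group.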

Data set [4] is described as follows: Uptake in rat cerebellum 10 minutes after administration of the radiolabeled [11C]-compound. The format is ADME, tissue-based. The note with it: in vivo. The gist of the method:
as §1

The nature of data set [5]: Uptake in rat cerebellum 30 minutes after administration of the radiolabeled [11C]-compound. The following applies: in vivo, 0.5 h. The format is ADME, tissue-based. The gist of the method: as §1
The nature of data set [6]: Uptake in rat cerebellum 60 minutes after administration of the radiolabeled [11C]-compound. The format is ADME, tissue-based. The note with it: in vivo, 1 h. The gist of the method: as §1
Data set [7] is described as follows: Uptake in rat hippocampus 10 minutes after administration of the radiolabeled [11C]-compound. The following applies: in vivo. It is filed as ADME, tissue-based. Summed up: as §1
Data set [8] can be described thus: Uptake in rat hippocampus 30 minutes after administration of the radiolabeled [11C]-compound. The format is ADME, tissue-based. The note with it: in vivo, 0.5 h. Summed up:
as §1

Data set [9] in a line: Uptake in rat hippocampus 60 minutes after administration of the radiolabeled [11C]-compound. The format is ADME, tissue-based. The note with it: in vivo, 1 h. The gist of the method: as §1
A short description of data set [10]: Uptake in rat frontal cortex 10 minutes after administration of the radiolabeled [11C]-compound. The note with it: in vivo. The format is ADME, tissue-based. The gist of the method:
as §1

Data set [11] in a line: Uptake in rat frontal cortex 30 minutes after administration of the radiolabeled [11C]-compound. It is filed as ADME, tissue-based. The following applies: in vivo, 0.5 h. Summed up: as §1
Data set [12] is described as follows: Uptake in rat frontal cortex 60 minutes after administration of the radiolabeled [11C]-compound. It is filed as ADME, tissue-based. The following applies: in vivo, 1 h. Summed up: as §1
Data set [13] in a line: Uptake in rat blood 10 minutes after administration of the radiolabeled [11C]-compound. The format is ADME, tissue-based.
The nature of data set [14]: Uptake in rat blood 30 minutes after administration of the radiolabeled [11C]-compound. The format is ADME, tissue-based. The note with it: 0.5 h.
Data set [15] in a line: Uptake in rat blood 60 minutes after administration of the radiolabeled [11C]-compound. It is filed as ADME, tissue-based. The note with it: 1 h.
Data set [16] can be described thus: Uptake in rat medulla 10 minutes after administration of the radiolabeled [11C]-compound. The format is ADME, tissue-based, Medulla of organ. The note with it: in vivo. Summed up:
as §1

A short description of data set [17]: Uptake in rat medulla 30 minutes after administration of the radiolabeled [11C]-compound. The format is ADME, tissue-based, Medulla of organ. The note with it: in vivo, 0.5 h. The gist of the method: as §1
Data set [18] in a line: Uptake in rat medulla 60 minutes after administration of the radiolabeled [11C]-compound. The following applies: in vivo, 1 h. It is filed as ADME, tissue-based, Medulla of organ. The gist of the method:
as §1

A short description of data set [19]: Uptake in rat striatum 10 minutes after administration of the radiolabeled [11C]-compound. The format is ADME, tissue-based. The following applies: in vivo. Summed up: as §1
Data set [20] can be described thus: Uptake in rat striatum 30 minutes after administration of the radiolabeled [11C]-compound. It is filed as ADME, tissue-based. The following applies: in vivo, 0.5 h. Summed up: as §1

Usually Ki stands for the equilibrium dissociation constant of an inhibitor or competing ligand from its target. A low value points to a stronger hold on the target. Turning to `CCc1cc2cc(C(=O)[C@H]3CC[C@@H](OC)CC3)ccc2nc1C`, the Ki in [1] was found to be 2370 nM; in data set [2], 0.87 nM. The ID/g in [3] came to 0.1%; in [4], 1.24%; in data set [5] it was 0.61%; in data set [6], 0.27%; in data set [7], 0.58%; in [8], 0.17%. The ID/g in [9] is reported as 0.1%; in data set [10], 0.52%; in data set [11], 0.13%; in data set [12], 0.07%; in data set [13] it was 0.42%; in data set [14] it was 0.26%. Moreover, the ID/g was 0.2% in [15]; 0.47% in [16]; 0.13% in data set [17]; 0.07% in data set [18]; 0.73% in [19]; 0.17% in data set [20].
